Data as given in PubChem BioAssay AID652203 (Vanderbilt Specialized Chemistry Center, 2013).
Activity calls are given as the source filed them. No rule for the calls is given here.

Molecular target: Metabotropic glutamate receptor 7 (Rattus norvegicus) (UniProt P35400)
Assay: L-AP4 potency shift at rat mGlu7 – cell-based, TRex293, Galpha15, Fluo4 calcium, selectivity assay for mGlu5 silent allosteric modulator project (AID 652203)
Conditions: rmGlu7+Galpha15 TRex293, L-AP4 calcium Fluo4 fold shift; at 10 µM
Summary of the method: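 Material: Rat mGlu7 co-expressed with Galpha15 in TRex293 cells | Buffer or medium: Probenecid-containing assay buffer at pH 7.4 | Times: Compound added at 20 s, L-AP4 added at 80 s | Reagent: L-AP4, 3.9 µM–1 mM, 9 concentrations | Technique: Fluo4 fluorescence measuring intracellular calcium | Compound dosing: Single test-compound dose of 10 µM, 1% DMSO final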

Sequence of Metabotropic glutamate receptor 7 (Rattus norvegicus) (P35400 whole entry, looked up): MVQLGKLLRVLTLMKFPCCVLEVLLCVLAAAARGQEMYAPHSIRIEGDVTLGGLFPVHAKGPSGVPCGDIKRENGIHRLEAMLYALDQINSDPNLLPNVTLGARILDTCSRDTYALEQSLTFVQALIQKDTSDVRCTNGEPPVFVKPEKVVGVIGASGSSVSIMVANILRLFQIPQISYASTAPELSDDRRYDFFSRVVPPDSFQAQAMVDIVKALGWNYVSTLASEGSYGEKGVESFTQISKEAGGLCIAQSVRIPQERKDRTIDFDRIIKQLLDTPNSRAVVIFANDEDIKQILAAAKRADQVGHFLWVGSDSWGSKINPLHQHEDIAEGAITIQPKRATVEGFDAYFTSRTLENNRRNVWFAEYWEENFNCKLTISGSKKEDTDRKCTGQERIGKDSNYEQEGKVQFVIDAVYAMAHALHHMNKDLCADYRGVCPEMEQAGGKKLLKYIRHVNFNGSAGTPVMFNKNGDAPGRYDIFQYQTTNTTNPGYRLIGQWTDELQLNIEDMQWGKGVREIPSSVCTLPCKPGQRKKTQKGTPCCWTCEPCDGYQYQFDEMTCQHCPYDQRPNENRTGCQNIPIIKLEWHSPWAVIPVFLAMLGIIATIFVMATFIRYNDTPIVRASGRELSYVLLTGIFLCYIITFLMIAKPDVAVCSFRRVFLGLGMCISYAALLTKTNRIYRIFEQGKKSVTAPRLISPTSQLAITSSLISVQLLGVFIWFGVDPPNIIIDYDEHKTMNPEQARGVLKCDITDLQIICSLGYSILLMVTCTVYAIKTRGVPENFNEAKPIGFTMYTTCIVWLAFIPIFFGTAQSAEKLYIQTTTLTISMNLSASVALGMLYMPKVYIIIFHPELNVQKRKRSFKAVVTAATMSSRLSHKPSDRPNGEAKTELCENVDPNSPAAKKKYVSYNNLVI

- fold shift of L-AP4 EC50: 0.696 (inactive)
SMILES: O=C(c1ccc(C#Cc2cccc(F)c2)cn1)N1CC2CC2C1 (stereo unspecified)
